Converted amounts (≈) assume the structure as drawn.
Columns and labels:
Type in all cases: functional
Escherichia coli = test: Antibacterial activity against Escherichia coli after 16 to 18 hrs by serial dilution method; details: for MIC: Escherichia coli
Summary of the method: (§1)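 The test compound was dissolved in DMF and serially diluted. A standard drop of the prepared microbial culture was added to each dilution, and tubes were incubated at 37 °C for 16–18 h. MIC was taken as the highest dilution that stayed clear with no visible turbidity.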

Staphylococcus aureus = test: Antibacterial activity against Staphylococcus aureus after 16 to 18 hrs by serial dilution method; details: for MIC: Staphylococcus aureus; summary of the method: as §1
Aspergillus fumigatus = test: Antifungal activity against Aspergillus fumigatus after 16 to 18 hrs by serial dilution method; details: for MIC: Aspergillus fumigatus
Klebsiella pneumoniae = test: Antibacterial activity against Klebsiella pneumoniae after 16 to 18 hrs by serial dilution method; details: for MIC: Klebsiella pneumoniae
Aspergillus flavus = test: Antifungal activity against Aspergillus flavus after 16 to 18 hrs by serial dilution method; details: for MIC: Aspergillus flavus; summary of the method: as §1
Talaromyces marneffei = test: Antifungal activity against Penicillium marneffei after 16 to 18 hrs by serial dilution method; details: for MIC: Talaromyces marneffei; summary of the method: as §1
Pseudomonas aeruginosa = test: Antibacterial activity against Pseudomonas aeruginosa after 16 to 18 hrs by serial dilution method; details: for MIC: Pseudomonas aeruginosa; summary of the method: as §1
[1] = system: Trichophyton mentagrophytes; test: Antifungal activity against Trichophyton mentagrophytes after 16 to 18 hrs by serial dilution method; details: for MIC: Trichophyton mentagrophytes

| Structure (SMILES) | inhibition zone (IZ) (Escherichia coli) [mm] | MIC (Escherichia coli) [µg/mL] | inhibition zone (IZ) (Staphylococcus aureus) [mm] | MIC (Staphylococcus aureus) [µg/mL] | inhibition zone (IZ) (Aspergillus fumigatus) [mm] | MIC (Aspergillus fumigatus) [µg/mL] | inhibition zone (IZ) (Klebsiella pneumoniae) [mm] | MIC (Klebsiella pneumoniae) [µg/mL] | inhibition zone (IZ) (Aspergillus flavus) [mm] | MIC (Aspergillus flavus) [µg/mL] | inhibition zone (IZ) (Talaromyces marneffei) [mm] | MIC (Talaromyces marneffei) [µg/mL] | inhibition zone (IZ) (Pseudomonas aeruginosa) [mm] | MIC (Pseudomonas aeruginosa) [µg/mL] | inhibition zone (IZ) [1] [mm] | MIC [1] [µg/mL] |
| --- | --- | --- | --- | --- | --- | --- | --- | --- | --- | --- | --- | --- | --- | --- | --- | --- |
| Cc1ccccc1OCc1ccccc1-c1nnc(-c2cccc3ncccc23)o1 | <10 | 25 (≈ 63.5 µM) | <10 | 25 (≈ 63.5 µM) | <10 | 25 (≈ 63.5 µM) | <10 | 25 (≈ 63.5 µM) | <10 | 25 (≈ 63.5 µM) | <10 | 25 (≈ 63.5 µM) | <10 | 25 (≈ 63.5 µM) | <10 | 25 (≈ 63.5 µM) |
| Clc1ccc(OCc2ccccc2-c2nnc(-c3ccccc3)o2)cc1 | <10 | 25 (≈ 68.9 µM) | <10 | 25 (≈ 68.9 µM) | <10 | 25 (≈ 68.9 µM) | <10 | 25 (≈ 68.9 µM) | <10 | 25 (≈ 68.9 µM) | <10 | 25 (≈ 68.9 µM) | <10 | 25 (≈ 68.9 µM) | <10 | 25 (≈ 68.9 µM) |
| COc1cc(-c2nnc(-c3ccccc3COc3ccc(C)cc3)o2)cc(OC)c1OC | 16 | 6.25 (≈ 14.5 µM) | 16 | 6.25 (≈ 14.5 µM) | 16 | 6.25 (≈ 14.5 µM) | 16 | 6.25 (≈ 14.5 µM) | 11 | 12.5 (≈ 28.9 µM) | 16 | 6.25 (≈ 14.5 µM) | 16 | 6.25 (≈ 14.5 µM) | 11 | 12.5 (≈ 28.9 µM) |
| COc1cc(-c2nnc(-c3ccccc3COc3ccccc3C)o2)cc(OC)c1OC | 16 | 6.25 (≈ 14.5 µM) | 16 | 6.25 (≈ 14.5 µM) | 16 | 6.25 (≈ 14.5 µM) | 16 | 6.25 (≈ 14.5 µM) | 16 | 6.25 (≈ 14.5 µM) | 16 | 6.25 (≈ 14.5 µM) | 16 | 6.25 (≈ 14.5 µM) | 16 | 6.25 (≈ 14.5 µM) |
| Cc1cccc(OCc2ccccc2-c2nnc(SCc3ccc(Cl)cc3)o2)c1 | 11 | 12.5 (≈ 29.6 µM) | 11 | 12.5 (≈ 29.6 µM) | 11 | 12.5 (≈ 29.6 µM) | 11 | 12.5 (≈ 29.6 µM) | 11 | 12.5 (≈ 29.6 µM) | 11 | 12.5 (≈ 29.6 µM) | 11 | 12.5 (≈ 29.6 µM) | 11 | 12.5 (≈ 29.6 µM) |
| Cc1ccccc1OCc1ccccc1-c1nnc(SCc2ccc(Cl)cc2)o1 | 11 | 12.5 (≈ 29.6 µM) | 11 | 12.5 (≈ 29.6 µM) | 11 | 12.5 (≈ 29.6 µM) | 11 | 12.5 (≈ 29.6 µM) | 11 | 12.5 (≈ 29.6 µM) | 11 | 12.5 (≈ 29.6 µM) | 11 | 12.5 (≈ 29.6 µM) | 11 | 12.5 (≈ 29.6 µM) |
| Cc1ccc(OCc2ccccc2-c2nnc(-c3ccccc3F)o2)cc1 | 16 | 6.25 (≈ 17.3 µM) | 16 | 6.25 (≈ 17.3 µM) | 16 | 6.25 (≈ 17.3 µM) | 16 | 6.25 (≈ 17.3 µM) | 16 | 6.25 (≈ 17.3 µM) | 16 | 6.25 (≈ 17.3 µM) | 16 | 6.25 (≈ 17.3 µM) | 16 | 6.25 (≈ 17.3 µM) |
| Cc1ccc(OCc2ccccc2-c2nnc(-c3ccccc3)o2)cc1 | <10 | 25 (≈ 73 µM) | <10 | 25 (≈ 73 µM) | <10 | 25 (≈ 73 µM) | <10 | 25 (≈ 73 µM) | <10 | 25 (≈ 73 µM) | <10 | 25 (≈ 73 µM) | <10 | 25 (≈ 73 µM) | <10 | 25 (≈ 73 µM) |
| Cc1ccccc1OCc1ccccc1-c1nnc(-c2ccccc2F)o1 | 16 | 6.25 (≈ 17.3 µM) | 16 | 6.25 (≈ 17.3 µM) | 16 | 6.25 (≈ 17.3 µM) | 16 | 6.25 (≈ 17.3 µM) | 16 | 6.25 (≈ 17.3 µM) | 16 | 6.25 (≈ 17.3 µM) | 16 | 6.25 (≈ 17.3 µM) | 16 | 6.25 (≈ 17.3 µM) |
| Cc1ccccc1OCc1ccccc1-c1nnc(-c2ccc(Cl)cc2)o1 | <10 | 25 (≈ 66.3 µM) | <10 | 25 (≈ 66.3 µM) | <10 | 25 (≈ 66.3 µM) | <10 | 25 (≈ 66.3 µM) | <10 | 25 (≈ 66.3 µM) | <10 | 25 (≈ 66.3 µM) | <10 | 25 (≈ 66.3 µM) | <10 | 25 (≈ 66.3 µM) |
| Cc1ccc(Cl)c(NCn2nc(-c3ccccc3COc3ccc(Cl)cc3)oc2=S)c1 | <10 | 25 (≈ 52.9 µM) | <10 | 25 (≈ 52.9 µM) | <10 | 25 (≈ 52.9 µM) | <10 | 25 (≈ 52.9 µM) | <10 | 25 (≈ 52.9 µM) | <10 | 25 (≈ 52.9 µM) | <10 | 25 (≈ 52.9 µM) | <10 | 25 (≈ 52.9 µM) |
| Cc1cccc(OCc2ccccc2-c2nnc(-c3ccccc3)o2)c1 | <10 | 25 (≈ 73 µM) | <10 | 25 (≈ 73 µM) | <10 | 25 (≈ 73 µM) | <10 | 25 (≈ 73 µM) | <10 | 25 (≈ 73 µM) | <10 | 25 (≈ 73 µM) | <10 | 25 (≈ 73 µM) | <10 | 25 (≈ 73 µM) |
| Cc1cccc(OCc2ccccc2-c2nn(CNc3ccc(Cl)cc3C(=O)C(F)(F)F)c(=S)o2)c1 | <10 | 25 (≈ 46.8 µM) | <10 | 25 (≈ 46.8 µM) | <10 | 25 (≈ 46.8 µM) | <10 | 25 (≈ 46.8 µM) | <10 | 25 (≈ 46.8 µM) | <10 | 25 (≈ 46.8 µM) | <10 | 25 (≈ 46.8 µM) | <10 | 25 (≈ 46.8 µM) |
| COc1cc(-c2nnc(-c3ccccc3COc3ccc(Cl)cc3)o2)cc(OC)c1OC | 16 | 6.25 (≈ 13.8 µM) | 16 | 6.25 (≈ 13.8 µM) | 16 | 6.25 (≈ 13.8 µM) | 16 | 6.25 (≈ 13.8 µM) | 16 | 6.25 (≈ 13.8 µM) | 16 | 6.25 (≈ 13.8 µM) | 16 | 6.25 (≈ 13.8 µM) | 16 | 6.25 (≈ 13.8 µM) |
| Cc1ccccc1OCc1ccccc1-c1nn(CN2CCOCC2)c(=S)o1 | 11 | 12.5 (≈ 31.4 µM) | 11 | 12.5 (≈ 31.4 µM) | 11 | 12.5 (≈ 31.4 µM) | 11 | 12.5 (≈ 31.4 µM) | 11 | 12.5 (≈ 31.4 µM) | 11 | 12.5 (≈ 31.4 µM) | 11 | 12.5 (≈ 31.4 µM) | 11 | 12.5 (≈ 31.4 µM) |
| Cc1ccc(Cl)c(NCn2nc(-c3ccccc3COc3ccccc3C)oc2=S)c1 | <10 | 25 (≈ 55.3 µM) | <10 | 25 (≈ 55.3 µM) | <10 | 25 (≈ 55.3 µM) | <10 | 25 (≈ 55.3 µM) | <10 | 25 (≈ 55.3 µM) | <10 | 25 (≈ 55.3 µM) | <10 | 25 (≈ 55.3 µM) | <10 | 25 (≈ 55.3 µM) |

Reference: ChEMBL document CHEMBL1275272, “Synthesis, characterization and antimicrobial activity of some disubstituted 1,3,4-oxadiazoles carrying 2-(aryloxymethyl)phenyl moiety” (2010)
